Publication PMC7688529 (British Journal of Clinical Pharmacology, 2020)
Where two headings read alike, the source gives them in different places.

Experiments:
[1] = Stability in human plasma samples; type: physicochemical
[2] = type: in vivo, human; conditions: for Ratio of geometric means (treatment A/B; 90% CI) of AUC0‐t / Ratio of geometric means (treatment A/B; 90% CI) of AUC0‐∞ / Ratio of geometric means (treatment A/B; 90% CI) of Cmax: FDC‐2 vs free combination (EU‐sourced tadalafil); for CVw of AUC0‐t / CVw of AUC0‐∞ / CVw of Cmax: FDC‐2 vs free combination, intrasubject coefficient of variation; for Cmax: Treatment A FDC (FDC‐2, 10 mg/40 mg), single dose, fasted, healthy subjects; for Cmax / half-life / AUC: geometric mean (95% CI)
In short: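 Healthy subjects randomized to A/B or B/A. Single oral dose: 10 mg/40 mg FDC, or macitentan 10 mg plus 2 × 20 mg EU-sourced tadalafil. Fasted ≥10 h pre- to 4 h post-dose. Blood (K3EDTA) from predose to 216 h; spun ~1500 g, 10 min, 4 ± 2°C; stored ≤ −75°C, light-protected. LC-MS/MS with isotope-labelled standards. Geometric mean ratios (90% CI) and CVw from mixed-effects model.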

[3] = type: in vivo, human; conditions: for CVw of AUC0‐t / CVw of AUC0‐∞ / CVw of Cmax: intrasubject coefficient of variation; for Tmax: median (range)
In short: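 Healthy subjects; randomized crossover; single oral fasted dose of the 10 mg/40 mg macitentan/tadalafil FDC vs a free combination with US-sourced tadalafil; evaluated per group. Fluids withheld 1 h pre- to 1 h post-dose; observation 216–288 h. Macitentan/ACT-132577 by LC-MS/MS after acetonitrile/ethanol protein precipitation; tadalafil by LC-MS/MS after tert-butyl methyl ether extraction. Geometric mean ratios with 90% CI and intrasubject variability from a mixed-effects model.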

[4] = Study AC‐077‐101: safety and tolerability evaluation; type: in vivo, human; conditions: both studies AC‐077‐101 and AC‐077‐103; administered as FDC product or as a free combination
[5] = Treatment B free combination (EU‐sourced tadalafil), median (range)
[6] = human, plasma, oral, t1/2, Treatment A FDC (FDC‐2)
[7] = human, plasma, oral, t1/2, Treatment B free combination (EU‐sourced tadalafil)
[8] = Group 1, FDC‐1 vs free combination (US‐sourced tadalafil)
[9] = Group 1, FDC‐1 vs free combination
[10] = Group 2, FDC‐2 vs free combination (US‐sourced tadalafil)
[11] = Group 2, FDC‐2 vs free combination
[12] = human, plasma, oral, Group 1, Treatment A FDC‐1 (macitentan/tadalafil 10 mg/40 mg), single dose, fasted, healthy subjects, geometric mean (95% CI)
[13] = human, plasma, oral, Group 2, Treatment B free combination (US‐sourced tadalafil), geometric mean (95% CI)
[14] = human, plasma, oral, t1/2, Group 1, Treatment B free combination (US‐sourced tadalafil), geometric mean (95% CI)
[15] = human, plasma, oral, t1/2, Group 2, Treatment A FDC‐2, geometric mean (95% CI)
[16] = human, plasma, oral, t1/2, Group 2, Treatment B free combination (US‐sourced tadalafil), geometric mean (95% CI)
[17] = human, plasma, oral, tmax, Group 1, Treatment A FDC‐1
[18] = human, plasma, oral, tmax, Group 1, Treatment B free combination (US‐sourced tadalafil)
[19] = human, plasma, oral, tmax, Group 2, Treatment A FDC‐2
[20] = human, plasma, oral, tmax, Group 2, Treatment B free combination (US‐sourced tadalafil)
[21] = human, plasma, oral, t1/2, Group 1, Treatment A FDC‐1, geometric mean (95% CI)

SMILES: NS(=O)(=O)Nc1ncnc(OCCOc2ncc(Br)cn2)c1-c1ccc(Br)cc1 [ACT‐132577]
- stability in plasma samples at room‐temperature [1]: at least 3 days
- stability in plasma samples, freeze/thaw cycles [1]: at least 3 freeze/thaw cycles
- stability in plasma samples, storage at −20°C [1]: ≥ 36 months
- Ratio of geometric means (treatment A/B; 90% CI) of AUC0‐t [2]: 0.9970 (0.9651, 1.0300)
- Ratio of geometric means (treatment A/B; 90% CI) of AUC0‐∞ [2]: 0.9936 (0.9619, 1.0264)
- Ratio of geometric means (treatment A/B; 90% CI) of Cmax [2]: 1.0198 (0.9819, 1.0591)
- CVw of AUC0‐t [2]: 7.93%
- CVw of AUC0‐∞ [2]: 7.91%
- CVw of Cmax [2]: 9.24%
- Tmax [2, 5]: 48.00 (24.0–72.1) h
- Tmax ([2]; human, plasma, oral): 48 h
- Cmax ([2]; human, plasma, oral): 163 ng/mL
- half-life [2, 6]: 49.4 h
- half-life [2, 7]: 50.4 h
- Geometric means ratio (treatment A/B; 90% CI) of AUC0‐t [3, 8]: 0.9826(0.9550, 1.0110)
- Geometric means ratio (treatment A/B; 90% CI) of AUC0‐∞ [3, 8]: 0.9836(0.9572, 1.0107)
- Geometric means ratio (treatment A/B; 90% CI) of Cmax [3, 8]: 0.9935 (0.9616, 1.0264)
- CVw of AUC0‐t [3, 9]: 9.03%
- CVw of AUC0‐∞ [3, 9]: 8.61%
- CVw of Cmax [3, 9]: 10.32%
- AUC higher after FDC‐2 than after free combination ([3]; Group 2): ~9%
- Cmax higher after FDC‐2 than after free combination ([3]; Group 2): approximately 10%
- Geometric means ratio (treatment A/B; 90% CI) of AUC0‐t [3, 10]: 1.0925 (1.0545, 1.1319)
- Geometric means ratio (treatment A/B; 90% CI) of AUC0‐∞ [3, 10]: 1.0884 (1.0502, 1.1281)
- Geometric means ratio (treatment A/B; 90% CI) of Cmax [3, 10]: 1.0983 (1.0470, 1.1520)
- CVw of AUC0‐t [3, 11]: 11.20%
- CVw of AUC0‐∞ [3, 11]: 11.31%
- CVw of Cmax [3, 11]: 15.15%
- Cmax [3, 12]: 158 ng/mL
- Cmax [3, 13]: 150 ng/mL
- half-life [3, 14]: 48.5 h
- half-life [3, 15]: 50.5 h
- half-life [3, 16]: 50.3 h
- Tmax [3, 17]: 48 h
- Tmax [3, 18]: 48 h
- Tmax [3, 19]: 48 h
- Tmax [3, 20]: 48 h

SMILES: CCCNS(=O)(=O)Nc1ncnc(OCCOc2ncc(Br)cn2)c1-c1ccc(Br)cc1 [Macitentan, macitentan]
- stability in plasma samples at room‐temperature [1]: at least 3 days
- stability in plasma samples, freeze/thaw cycles [1]: at least 3 freeze/thaw cycles
- stability in plasma samples, storage at −20°C [1]: ≥ 36 months
- tolerability [4]: well tolerated
- Ratio of geometric means (treatment A/B; 90% CI) of AUC0‐t [2]: 1.0038 (0.9677, 1.0413)
- Ratio of geometric means (treatment A/B; 90% CI) of AUC0‐∞ [2]: 1.0015 (0.9675, 1.0367)
- Ratio of geometric means (treatment A/B; 90% CI) of Cmax [2]: 1.0608 (1.0014, 1.1238)
- CVw of AUC0‐t [2]: 8.94%
- CVw of AUC0‐∞ [2]: 8.42%
- CVw of Cmax [2]: 14.10%
- Tmax [2, 5]: 9.00 (4.2–24.0) h
- Tmax ([2]; human, plasma, oral): 9 h
- AUC ([2]; human, plasma, oral, AUC0‐t, Treatment A FDC (FDC‐2)): 5810 ng·h/mL
- AUC ([2]; human, plasma, oral, AUC0‐t, Treatment B free combination (EU‐sourced tadalafil)): 5790 ng·h/mL
- AUC ([2]; human, plasma, oral, AUC0‐∞, Treatment A FDC (FDC‐2)): 5890 ng·h/mL
- AUC ([2]; human, plasma, oral, AUC0‐∞, Treatment B free combination (EU‐sourced tadalafil)): 5880 ng·h/mL
- Cmax ([2]; human, plasma, oral): 175 ng/mL
- half-life [2, 6]: 16.1 h
- half-life [2, 7]: 16.1 h
- Geometric means ratio (treatment A/B; 90% CI) of AUC0‐t [3, 8]: 0.9815 (0.9527, 1.0113)
- Geometric means ratio (treatment A/B; 90% CI) of AUC0‐∞ [3, 8]: 0.9818 (0.9537, 1.0109)
- Geometric means ratio (treatment A/B; 90% CI) of Cmax [3, 8]: 1.0045 (0.9631, 1.0478)
- CVw of AUC0‐t [3, 9]: 9.54%
- CVw of AUC0‐∞ [3, 9]: 9.31%
- CVw of Cmax [3, 9]: 13.50%
- AUC higher after FDC‐2 than after free combination ([3]; Group 2): approximately 10%
- Cmax higher after FDC‐2 than after free combination ([3]; Group 2): approximately 19%
- Geometric means ratio (treatment A/B; 90% CI) of AUC0‐t [3, 10]: 1.1014 (1.0652, 1.1389)
- Geometric means ratio (treatment A/B; 90% CI) of AUC0‐∞ [3, 10]: 1.0981 (1.0641, 1.1332)
- Geometric means ratio (treatment A/B; 90% CI) of Cmax [3, 10]: 1.1901 (1.1374, 1.2451)
- CVw of AUC0‐t [3, 11]: 10.80%
- CVw of AUC0‐∞ [3, 11]: 10.16%
- CVw of Cmax [3, 11]: 14.64%
- AUC ([3]; human, plasma, oral, AUC0‐t, Group 1, Treatment A FDC‐1, geometric mean (95% CI)): 4320 ng·h/mL
- AUC ([3]; human, plasma, oral, AUC0‐t, Group 1, Treatment B free combination (US‐sourced tadalafil), geometric mean (95% CI)): 4400 ng·h/mL
- AUC ([3]; human, plasma, oral, AUC0‐t, Group 2, Treatment A FDC‐2, geometric mean (95% CI)): 4740 ng·h/mL
- AUC ([3]; human, plasma, oral, AUC0‐t, Group 2, Treatment B free combination (US‐sourced tadalafil), geometric mean (95% CI)): 4300 ng·h/mL
- AUC ([3]; human, plasma, oral, AUC0‐∞, Group 1, Treatment A FDC‐1, geometric mean (95% CI)): 4430 ng·h/mL
- AUC ([3]; human, plasma, oral, AUC0‐∞, Group 1, Treatment B free combination (US‐sourced tadalafil), geometric mean (95% CI)): 4510 ng·h/mL
- AUC ([3]; human, plasma, oral, AUC0‐∞, Group 2, Treatment A FDC‐2, geometric mean (95% CI)): 4830 ng·h/mL
- AUC ([3]; human, plasma, oral, AUC0‐∞, Group 2, Treatment B free combination (US‐sourced tadalafil), geometric mean (95% CI)): 4390 ng·h/mL
- Cmax [3, 12]: 169 ng/mL
- Cmax [3, 13]: 163 ng/mL
- half-life [3, 21]: 13.8 h
- half-life [3, 14]: 14 h
- half-life [3, 15]: 13.8 h
- half-life [3, 16]: 14.4 h
- Tmax [3, 17]: 9 h
- Tmax [3, 18]: 9 h
- Tmax [3, 19]: 9 h
- Tmax [3, 20]: 9 h

SMILES: CN1CC(=O)N2[C@H](c3ccc4c(c3)OCO4)c3[nH]c4ccccc4c3C[C@@H]2C1=O [Tadalafil, tadalafil]
- stability in plasma samples at room‐temperature [1]: at least 6 hours
- stability in plasma samples, freeze/thaw cycles [1]: ≥ 3 freeze/thaw cycles
- tolerability [4]: well tolerated
- Ratio of geometric means (treatment A/B; 90% CI) of AUC0‐t [2]: 1.0040 (0.9584, 1.0517)
- Ratio of geometric means (treatment A/B; 90% CI) of AUC0‐∞ [2]: 1.0047 (0.9591, 1.0525)
- Ratio of geometric means (treatment A/B; 90% CI) of Cmax [2]: 0.9015 (0.8413, 0.9661)
- CVw of AUC0‐t [2]: 11.35%
- CVw of AUC0‐∞ [2]: 11.34%
- CVw of Cmax [2]: 16.96%
- Tmax [2, 5]: 1.75 (1.0–5.0) h
- Cmax ([2]; human, plasma, oral): 539 ng/mL
- half-life [2, 6]: 23.3 h
- half-life [2, 7]: 22.6 h
- Tmax ([2]; human, plasma, oral, tmax, Treatment A FDC (FDC‐2), median (range)): 2 h
- lower bound of the 90% CI of the geometric mean ratio of Cmax ([3]; FDC‐1 vs free combination, bioequivalence limits 0.8000–1.2500): 0.7167
- AUC lower after FDC‐1 than after free combination ([3]; Group 1): ~8%
- Cmax lower after FDC‐1 than after free combination ([3]; Group 1): approximately 24%
- Geometric means ratio (treatment A/B; 90% CI) of AUC0‐t [3, 8]: 0.9151 (0.8687, 0.9639)
- Geometric means ratio (treatment A/B; 90% CI) of AUC0‐∞ [3, 8]: 0.9172 (0.8707, 0.9662)
- Geometric means ratio (treatment A/B; 90% CI) of Cmax [3, 8]: 0.7588 (0.7167, 0.8034)
- CVw of AUC0‐t [3, 9]: 16.71%
- CVw of AUC0‐∞ [3, 9]: 16.70%
- CVw of Cmax [3, 9]: 18.38%
- t1/2 ([3]; Group 1, Treatment B free combination (US‐sourced tadalafil), geometric mean (95% CI)): 18.066 (16.472, 19.815) h
- Tmax ([3]; Group 1, Treatment B free combination (US‐sourced tadalafil)): 3.00 (1.0–5.0) h
- Geometric means ratio (treatment A/B; 90% CI) of AUC0‐t [3, 10]: 0.9764 (0.9293, 1.0259)
- Geometric means ratio (treatment A/B; 90% CI) of AUC0‐∞ [3, 10]: 0.9765 (0.9293, 1.0260)
- Geometric means ratio (treatment A/B; 90% CI) of Cmax [3, 10]: 0.9576 (0.9063, 1.0118)
- CVw of AUC0‐t [3, 11]: 16.01%
- CVw of AUC0‐∞ [3, 11]: 16.02%
- CVw of Cmax [3, 11]: 17.86%
- Cmax [3, 12]: 385 ng/mL
- Cmax [3, 13]: 490 ng/mL
- half-life [3, 21]: 18.4 h
- half-life [3, 15]: 18.1 h
- half-life [3, 16]: 18.5 h
- Tmax [3, 17]: 4 h
- Tmax [3, 18]: ~3 h
- Tmax [3, 19]: 3 h
- Tmax [3, 20]: 3 h
